In ChEMBL document CHEMBL1156759, “Identification and optimization of inhibitors of Trypanosomal cysteine proteases: cruzain, rhodesain, and TbCatB” (J Med Chem, 2010):
The source made the active and inactive calls. The rule behind the calls is not given here.

Columns and labels:
[1] = molecular target: T1, Cruzipain (Trypanosoma cruzi, UniProt P25779); experiment: Inhibition of Trypanosoma cruzi cruzain after 15 mins
Summary of the method: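 Cruzain at 1.5 nM final in 100 mM acetate pH 5.5, 5 mM DTT, 0.01% Triton X-100; compounds as serial 2-fold dilutions pin-transferred in DMSO. 15 min room-temperature preincubation, then Z-FR-AMC 2 μM final. Kinetic fluorescence read at ex 340/em 450 nm. Percent inhibition from the first 60 s signal change versus no-enzyme and uninhibited controls (48 wells each).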

[2] = tested on: Trypanosoma cruzi; experiment: Antitrypanosomal activity against Trypanosoma cruzi Y trypomastigotes infected in mouse J774 cells at 5 uM after 27 days medium replaced every 48 hrs; format: functional, organism-based
Summary of the method: (§1)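 Irradiated (1000 rad) J774 macrophages plated overnight, infected 2 h with Y strain trypomastigotes, parasites removed, then cultured in RPMI-1640 with compound (n = 3); untreated infected and 10 μM K777 controls per experiment. Medium replaced every 48 h over 27 days; daily phase-contrast microscopy (400×) for free trypomastigotes and host toxicity; cultures kept 14 further days to confirm cure.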

[3] = molecular target: T1, Cruzipain; experiment: Inhibition of recombinant Trypanosoma cruzi cruzain after 5 mins by spectrofluorimetric analysis
Summary of the method: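 Recombinant cruzain at 4 nM (activated procruzain, anion-exchange purified) in 100 mM sodium acetate pH 5.5, 5 mM DTT, 0.001% Triton X-100. Preincubated 5 min at room temperature with compound in DMSO, then Z-Phe-Arg-AMC 10 μM. Fluorescence rate read at ex 355/em 460 nm; DMSO controls; IC50 by curve fitting.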

[4] = tested on: Trypanosoma cruzi; experiment: Antitrypanosomal activity against Trypanosoma cruzi Y trypomastigotes infected in mouse J774 cells at 1 uM after 27 days medium replaced every 48 hrs; format: functional, organism-based; summary of the method: as §1
[5] = Inhibition of recombinant Trypanosoma brucei rhodesain after 5 mins by spectrofluorimetric analysis
Summary of the method: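 Recombinant rhodesain, 4 nM, preincubated 5 min at room temperature with compound (DMSO) in 100 mM sodium acetate pH 5.5, 5 mM DTT, 0.001% Triton X-100. Reaction started with 10 μM Z-Phe-Arg-AMC; rate of AMC fluorescence increase read at ex 355/em 460 nm. IC50 from curve fitting; DMSO-only wells as positive control.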

[6] = Inhibition of recombinant Trypanosoma brucei cathepsin B after 5 mins by spectrofluorimetric analysis
Summary of the method: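 Recombinant TbCatB at 258 nM in 100 mM sodium acetate pH 5.5, 5 mM DTT, 0.001% Triton X-100, preincubated with compound in DMSO for 5 min at room temperature. Z-Phe-Arg-AMC 10 μM added to start. Rate of fluorescence rise read at ex 355/em 460 nm; DMSO control wells; IC50 from curve fitting.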

[7] = tested on: J774; experiment: Cytotoxicity against mouse J774 cells at 10 uM; format: cell-based; conditions: j774, 10 µM
Summary of the method: (§2)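 Irradiated (1000 rad) J774 macrophages plated overnight and infected 2 h with Y strain T. cruzi trypomastigotes. After parasite removal, cultured in RPMI-1640 with compound (n = 3), medium changed every 48 h, for 27 days. Toxicity to host cells (granulation, detachment, death) scored daily by phase-contrast microscopy at 400×.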

[8] = tested on: Trypanosoma cruzi; experiment: Antitrypanosomal activity against Trypanosoma cruzi Y trypomastigotes infected in mouse J774 cells at 10 uM after 27 days medium replaced every 48 hrs; format: functional, organism-based; summary of the method: as §1
[9] = tested on: J774; experiment: Cytotoxicity against mouse J774 cells at 5 uM; format: cell-based; conditions: j774, 5 µM; summary of the method: as §2
[10] = molecular target: Caspase-6 (Homo sapiens, UniProt P55212); experiment: Inhibition of human Caspase 6
Summary of the method: (§3)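 Profiling panel run externally as 10-dose, 3-fold serial dilutions of compound. Protease activity followed as a time course of fluorescence increase from a fluorescently labeled peptide substrate. The initial linear slope (signal/min) was analysed.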

[11] = species on record: Rattus norvegicus; experiment: Toxicity in rat; format: organism-based; conditions: in vivo
[12] = molecular target: T2, Cathepsin K (Homo sapiens, UniProt P43235); experiment: Inhibition of human Cathepsin K/O2; summary of the method: as §3
T2 sequence (P43235 whole entry): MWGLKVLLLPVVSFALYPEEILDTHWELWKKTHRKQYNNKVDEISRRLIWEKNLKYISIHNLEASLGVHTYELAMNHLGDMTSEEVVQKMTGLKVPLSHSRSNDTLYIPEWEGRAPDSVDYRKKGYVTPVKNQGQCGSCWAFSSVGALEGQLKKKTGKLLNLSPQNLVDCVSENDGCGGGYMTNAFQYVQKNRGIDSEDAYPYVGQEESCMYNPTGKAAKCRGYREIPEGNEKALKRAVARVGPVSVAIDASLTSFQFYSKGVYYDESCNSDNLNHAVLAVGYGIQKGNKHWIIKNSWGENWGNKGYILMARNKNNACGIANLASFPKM

[13] = molecular target: Procathepsin L (Homo sapiens, UniProt P07711); experiment: Inhibition of human Cathepsin L; summary of the method: as §3
[14] = species on record: Canis familiaris; experiment: Toxicity in dog; format: organism-based, Canis lupus familiaris; conditions: in vivo
[15] = species on record: Mus musculus; experiment: Toxicity in mouse; format: organism-based; conditions: in vivo
[16] = molecular target: T3, Cathepsin L2 (Homo sapiens, UniProt O60911); experiment: Inhibition of human Cathepsin V; summary of the method: as §3
T3 sequence (O60911 whole entry): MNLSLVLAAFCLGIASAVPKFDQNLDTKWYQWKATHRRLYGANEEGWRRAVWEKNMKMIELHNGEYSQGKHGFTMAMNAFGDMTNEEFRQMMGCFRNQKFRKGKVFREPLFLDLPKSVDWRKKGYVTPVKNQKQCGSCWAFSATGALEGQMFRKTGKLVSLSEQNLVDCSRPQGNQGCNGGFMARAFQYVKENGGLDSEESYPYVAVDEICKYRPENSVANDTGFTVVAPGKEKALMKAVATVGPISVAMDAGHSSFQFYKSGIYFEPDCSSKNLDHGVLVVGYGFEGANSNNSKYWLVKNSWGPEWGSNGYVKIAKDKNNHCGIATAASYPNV

[17] = molecular target: Cathepsin S (Homo sapiens, UniProt P25774); experiment: Inhibition of human Cathepsin S; summary of the method: as §3
[18] = molecular target: Caspase-14 (Homo sapiens, UniProt P31944); experiment: Inhibition of human Caspase 14; summary of the method: as §3
[19] = molecular target: Cathepsin Z (Homo sapiens, UniProt Q9UBR2); experiment: Inhibition of human Cathepsin X/Z; summary of the method: as §3
[20] = molecular target: T4, Pro-cathepsin H (Homo sapiens, UniProt P09668); experiment: Inhibition of human Cathepsin H; summary of the method: as §3
T4 sequence (P09668 whole entry): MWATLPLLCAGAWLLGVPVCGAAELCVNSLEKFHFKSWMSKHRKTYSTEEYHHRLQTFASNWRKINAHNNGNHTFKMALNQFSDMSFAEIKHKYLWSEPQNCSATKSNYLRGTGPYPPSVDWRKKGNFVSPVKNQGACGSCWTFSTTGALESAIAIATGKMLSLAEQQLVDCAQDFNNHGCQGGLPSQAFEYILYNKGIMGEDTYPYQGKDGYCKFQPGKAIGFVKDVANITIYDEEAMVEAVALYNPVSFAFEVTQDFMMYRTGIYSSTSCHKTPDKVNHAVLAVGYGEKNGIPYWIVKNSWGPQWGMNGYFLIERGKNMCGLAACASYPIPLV

[21] = molecular target: Tissue-type plasminogen activator (Homo sapiens, UniProt P00750); experiment: Inhibition of human tPA; summary of the method: as §3
[22] = molecular target: T5, Papain (Carica papaya, UniProt P00784); experiment: Inhibition of papaya papain; summary of the method: as §3
T5 sequence (P00784 whole entry): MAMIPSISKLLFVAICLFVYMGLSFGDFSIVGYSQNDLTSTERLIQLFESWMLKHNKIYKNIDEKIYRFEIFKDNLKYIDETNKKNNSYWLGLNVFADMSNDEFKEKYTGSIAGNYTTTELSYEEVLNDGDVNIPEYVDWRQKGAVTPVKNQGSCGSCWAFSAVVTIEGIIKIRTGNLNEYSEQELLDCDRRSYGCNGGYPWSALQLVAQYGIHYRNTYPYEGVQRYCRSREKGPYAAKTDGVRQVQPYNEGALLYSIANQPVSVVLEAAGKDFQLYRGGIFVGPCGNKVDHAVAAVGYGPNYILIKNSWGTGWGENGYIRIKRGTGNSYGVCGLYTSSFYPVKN

[23] = molecular target: Caspase-4 (Homo sapiens, UniProt P49662); experiment: Inhibition of human Caspase 4; summary of the method: as §3
[24] = molecular target: Cathepsin B (Homo sapiens, UniProt P07858); experiment: Inhibition of human Cathepsin B; summary of the method: as §3
[25] = molecular target: Caspase-5 (Homo sapiens, UniProt P51878); experiment: Inhibition of human Caspase 5; summary of the method: as §3
Sequence of Caspase-5 (P51878 137-327 limits assumed): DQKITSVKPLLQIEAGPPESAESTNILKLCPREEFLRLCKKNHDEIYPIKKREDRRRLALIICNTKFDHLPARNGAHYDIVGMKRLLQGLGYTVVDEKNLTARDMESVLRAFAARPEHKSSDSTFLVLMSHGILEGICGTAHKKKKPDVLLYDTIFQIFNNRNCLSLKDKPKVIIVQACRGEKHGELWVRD
Sequence of Caspase-5 (P51878 347-434 limits assumed): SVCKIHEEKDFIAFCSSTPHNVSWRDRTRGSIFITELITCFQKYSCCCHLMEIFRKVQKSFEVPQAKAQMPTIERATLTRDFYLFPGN

T1 sequence (P25779 whole entry): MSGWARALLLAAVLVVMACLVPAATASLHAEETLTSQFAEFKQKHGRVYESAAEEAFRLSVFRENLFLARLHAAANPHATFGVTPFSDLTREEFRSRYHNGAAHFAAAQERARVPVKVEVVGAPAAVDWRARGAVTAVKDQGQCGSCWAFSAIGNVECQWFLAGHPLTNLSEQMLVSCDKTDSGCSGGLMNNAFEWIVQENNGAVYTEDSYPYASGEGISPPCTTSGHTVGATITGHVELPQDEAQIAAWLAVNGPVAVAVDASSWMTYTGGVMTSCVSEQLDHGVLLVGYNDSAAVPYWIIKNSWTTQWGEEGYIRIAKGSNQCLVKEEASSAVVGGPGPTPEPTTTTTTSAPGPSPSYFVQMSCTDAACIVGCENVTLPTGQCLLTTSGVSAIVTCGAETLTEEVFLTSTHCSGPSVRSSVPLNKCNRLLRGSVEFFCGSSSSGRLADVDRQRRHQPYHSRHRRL
Sequence of Procathepsin L (P07711 whole entry): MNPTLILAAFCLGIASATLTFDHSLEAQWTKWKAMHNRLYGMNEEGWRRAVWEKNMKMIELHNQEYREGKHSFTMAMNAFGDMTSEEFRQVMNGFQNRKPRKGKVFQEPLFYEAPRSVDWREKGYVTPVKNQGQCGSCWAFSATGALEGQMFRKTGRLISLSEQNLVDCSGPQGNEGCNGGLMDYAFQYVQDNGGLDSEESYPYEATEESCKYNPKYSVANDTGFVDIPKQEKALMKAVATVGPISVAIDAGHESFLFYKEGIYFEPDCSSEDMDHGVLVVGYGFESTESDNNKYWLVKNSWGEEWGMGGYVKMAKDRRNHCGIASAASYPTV
Sequence of Caspase-6 (P55212 24-179 limits assumed): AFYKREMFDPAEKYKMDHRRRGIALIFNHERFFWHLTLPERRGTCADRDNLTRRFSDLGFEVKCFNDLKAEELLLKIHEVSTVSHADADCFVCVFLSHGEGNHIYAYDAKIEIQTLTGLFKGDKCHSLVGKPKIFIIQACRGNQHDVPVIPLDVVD
Sequence of Caspase-6 (P55212 194-293 limits assumed): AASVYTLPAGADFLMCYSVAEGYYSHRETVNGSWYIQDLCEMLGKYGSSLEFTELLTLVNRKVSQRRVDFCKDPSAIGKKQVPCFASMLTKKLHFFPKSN
Sequence of Caspase-14 (P31944 6-146 limits assumed): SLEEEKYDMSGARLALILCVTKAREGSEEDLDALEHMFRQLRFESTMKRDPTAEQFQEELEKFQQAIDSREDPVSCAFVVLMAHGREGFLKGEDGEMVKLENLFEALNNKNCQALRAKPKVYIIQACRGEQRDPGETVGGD
Sequence of Caspase-14 (P31944 153-242 limits assumed): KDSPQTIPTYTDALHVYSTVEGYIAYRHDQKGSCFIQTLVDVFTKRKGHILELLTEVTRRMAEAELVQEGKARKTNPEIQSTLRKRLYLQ
Sequence of Tissue-type plasminogen activator (P00750 whole entry): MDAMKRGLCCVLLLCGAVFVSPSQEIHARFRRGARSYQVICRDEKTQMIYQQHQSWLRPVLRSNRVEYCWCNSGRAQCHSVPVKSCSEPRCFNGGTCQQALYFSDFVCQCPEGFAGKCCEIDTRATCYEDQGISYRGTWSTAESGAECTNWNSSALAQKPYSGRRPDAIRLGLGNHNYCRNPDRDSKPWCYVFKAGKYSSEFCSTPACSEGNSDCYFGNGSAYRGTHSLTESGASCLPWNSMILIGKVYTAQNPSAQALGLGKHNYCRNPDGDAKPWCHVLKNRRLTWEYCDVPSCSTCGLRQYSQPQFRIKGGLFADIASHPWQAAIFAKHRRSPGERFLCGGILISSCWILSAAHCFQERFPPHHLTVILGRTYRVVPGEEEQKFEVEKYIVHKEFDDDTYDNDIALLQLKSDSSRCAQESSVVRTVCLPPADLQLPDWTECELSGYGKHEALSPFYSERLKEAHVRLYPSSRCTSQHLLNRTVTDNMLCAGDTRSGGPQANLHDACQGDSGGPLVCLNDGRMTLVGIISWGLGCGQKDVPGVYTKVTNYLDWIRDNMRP
Sequence of Cathepsin S (P25774 whole entry): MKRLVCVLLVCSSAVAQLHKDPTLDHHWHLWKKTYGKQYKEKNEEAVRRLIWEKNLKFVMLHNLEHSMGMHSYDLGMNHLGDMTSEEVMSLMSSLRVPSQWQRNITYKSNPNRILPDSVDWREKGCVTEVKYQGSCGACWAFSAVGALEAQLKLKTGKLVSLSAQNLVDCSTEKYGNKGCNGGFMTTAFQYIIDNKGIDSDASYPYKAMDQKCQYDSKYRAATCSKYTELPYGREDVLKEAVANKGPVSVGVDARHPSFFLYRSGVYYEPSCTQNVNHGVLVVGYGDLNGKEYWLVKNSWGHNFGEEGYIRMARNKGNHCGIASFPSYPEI
Sequence of Cathepsin Z (Q9UBR2 whole entry): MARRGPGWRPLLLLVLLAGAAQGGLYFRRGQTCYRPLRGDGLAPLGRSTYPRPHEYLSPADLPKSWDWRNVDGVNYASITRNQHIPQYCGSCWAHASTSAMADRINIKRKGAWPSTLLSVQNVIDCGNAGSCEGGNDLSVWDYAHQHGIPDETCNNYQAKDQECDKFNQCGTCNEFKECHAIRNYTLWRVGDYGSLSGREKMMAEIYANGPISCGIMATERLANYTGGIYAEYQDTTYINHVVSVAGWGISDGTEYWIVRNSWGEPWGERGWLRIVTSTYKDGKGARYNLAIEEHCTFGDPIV
Sequence of Caspase-4 (P49662 81-270 limits assumed): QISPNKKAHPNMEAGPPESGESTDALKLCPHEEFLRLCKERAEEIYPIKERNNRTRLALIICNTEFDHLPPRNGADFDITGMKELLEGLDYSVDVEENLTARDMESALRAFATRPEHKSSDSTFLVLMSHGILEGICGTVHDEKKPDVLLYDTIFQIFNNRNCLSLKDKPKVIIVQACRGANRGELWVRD
Sequence of Caspase-4 (P49662 290-377 limits assumed): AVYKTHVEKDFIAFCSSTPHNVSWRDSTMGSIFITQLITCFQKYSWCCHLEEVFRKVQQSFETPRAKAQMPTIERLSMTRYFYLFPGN

Structure (SMILES)	IC50 ([1]; read-out: IC50)	IC50 [3]	IC50 [5]	IC50 [6]	other results
N#Cc1nc(NCC(F)F)c2ncn(-c3cc(F)cc(F)c3)c2n1	50 nM	–	–	–	–
CCCCNc1nc(C#N)nc(Nc2ccccc2)n1	890 nM	–	–	–	–
Cc1cccc(Nc2nc(C#N)nc(NC3CCCC3)n2)c1	126 nM	30 nM	50 nM	6 µM	Activity [2]: inactive; Activity [4]: inactive; Activity [7]: Toxic
N#Cc1nc(Nc2cc(Cl)cc(Cl)c2)nc(NC2CCCC2)n1	398 nM	10 nM	30 nM	> 10 µM	Activity [2]: inactive; Activity [4]: inactive; Activity [7]: Toxic
N#Cc1nc(Nc2cccc(-c3ccccc3)c2)nc(NC2CCCC2)n1	2240 nM	50 nM	30 nM	> 10 µM	Activity [2]: inactive; Activity [4]: inactive; Activity [7]: Toxic
N#Cc1nc(NCC2CC2)nc(Nc2ccccc2)n1	890 nM	–	–	–	–
N#Cc1nc(Nc2cccc(Cl)c2)c2ncn(C3CCCC3)c2n1	40 nM	0.3 nM	< 6 nM	> 10 µM	Activity [8]: inactive
CC(C)Nc1nc(C#N)nc(Nc2ccccc2)n1	890 nM	–	–	–	–
N#Cc1nc(NCCO)nc(Nc2ccccc2)n1	1580 nM	–	–	–	–
N#Cc1nc(Nc2ccccc2)nc(NC2CCCC2)n1	710 nM	–	–	–	–
N#Cc1nc(Nc2cccc(Br)c2)nc(NC2CCCC2)n1	100 nM	2 nM	6 nM	> 100 µM	Activity [4]: inactive; Activity [9]: Toxic; Activity [7]: Toxic
N#Cc1nc(NCC(F)F)c2ncn(-c3cccc(Cl)c3)c2n1	71 nM	–	–	–	–
N#Cc1nc(Nc2cc(F)cc(F)c2)c2ncn(C3CCCC3)c2n1	18 nM	–	–	–	–
CCNc1nc(C#N)nc2c1ncn2-c1cccc(Cl)c1	63 nM	–	–	–	–
CC(C)CNc1nc(C#N)nc(Nc2ccccc2)n1	890 nM	–	–	–	–
N#Cc1nc(NCC(F)F)nc(Nc2cc(F)cc(F)c2)n1	25 nM	1 nM	< 6 nM	1 µM	–

Structure (SMILES)	IC50 ([1]; read-out: IC50)	IC50 [3]	IC50 [5]	IC50 [6]	other results
N#Cc1nc(Nc2cccc(Cl)c2)nc(NC2CCCC2)n1	79 nM	2 nM	6 nM	> 100 µM	Activity [2]: inactive; IC50 [10]: 5.13 µM; Activity [11]: Non-toxic; IC50 [12]: 17.4 nM; IC50 [13]: 309 nM; Activity [14]: Non-toxic; Activity [15]: Non-toxic; Activity [4]: inactive; IC50 [16]: 832 nM; IC50 [17]: 6.46 µM; IC50 [18]: 14.1 µM; IC50 [19]: 6.46 µM; IC50 [20]: 14.5 µM; IC50 [21]: 851 nM; IC50 [22]: 513 nM; Activity [7]: Toxic
CCOc1nc(C#N)nc(N2CCCCC2)n1	–	90 nM	300 nM	> 1 µM	–
N#Cc1nc(Nc2cc(F)cc(F)c2)nc(NC2CCCC2)n1	63 nM	4 nM	5 nM	4 µM	IC50 [10]: 3.55 µM; Activity [11]: Non-toxic; IC50 [23]: 8.13 µM; IC50 [12]: 20.4 nM; IC50 [13]: 204 nM; IC50 [24]: 10 µM; Activity [14]: Non-toxic; Activity [15]: Non-toxic; Activity [4]: inactive; IC50 [16]: 182 nM; IC50 [17]: 5.62 µM; IC50 [18]: 9.12 µM; IC50 [19]: 3.16 µM; IC50 [20]: 16.2 µM; IC50 [21]: 1290 nM; IC50 [22]: 389 nM; Activity [9]: Toxic; IC50 [25]: 13.5 µM; Activity [7]: Toxic
N#Cc1nc(NCCCCO)nc(Nc2ccccc2)n1	890 nM	–	–	–	–
N#Cc1nc(Nc2ccc(Br)cc2)nc(NC2CCCC2)n1	1120 nM	60 nM	100 nM	> 10 µM	–
N#Cc1nc(NC2CCCC2)c2ncn(-c3cc(F)cc(F)c3)c2n1	316 nM	–	–	–	–
N#Cc1nc(Nc2cccc([N+](=O)[O-])c2)nc(NC2CCCC2)n1	63 nM	1 nM	8 nM	> 1 µM	–
N#Cc1nc(Nc2ccc(F)cc2)nc(NC2CCCC2)n1	126 nM	30 nM	40 nM	> 1 µM	–
CNc1nc(C#N)nc(Nc2ccccc2)n1	1260 nM	–	–	–	–
CCNc1nc(C#N)nc(Nc2ccccc2)n1	710 nM	–	–	–	–
CCn1cnc2c(Nc3cccc(Cl)c3)nc(C#N)nc21	18 nM	0.4 nM	10 nM	> 100 µM	Activity [8]: inactive
N#Cc1nc(Nc2cccc(F)c2)nc(NC2CCCC2)n1	79 nM	10 nM	20 nM	> 1 µM	–
CCCNc1nc(C#N)nc(Nc2ccccc2)n1	790 nM	–	–	–	–
N#Cc1nc(Nc2cccc(C(F)(F)F)c2)nc(NC2CCCC2)n1	–	40 nM	70 nM	> 10 µM	Activity [2]: inactive; Activity [4]: inactive; IC50 [1]: Not Active; Activity [7]: Toxic
N#Cc1nc(Nc2ccccc2)nc(NC2CCCCC2)n1	1410 nM	–	–	–	–
